The values that follow come from the RNAGym collection of RNA variant scans (doi:10.1038/nmeth.2970).

Bounds are passed on as bounds.

What is called Kd is the free concentration of one partner at which half of the binding sites on the other are occupied at equilibrium, for simple one-to-one binding.

The labels stand for the following.
B1: GFP aptamer (parent)
chain: GCUUCUGGACUGCGAUGGGAGCACGAAACGUCGUGGCGCAAUUGGGUGGGGAAAGUCCUUAAAAGAGGGCCACCACAGAAGC

In the series the parent is B1. In words: HiTS-RAP. As to conditions: with EGFP. The gist of the method:
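Aptamer DNA templates carrying a T7 promoter and ter site were sequenced on an Illumina GAIIx flowcell, then transcribed in situ by T7 RNA polymerase and halted by GST-Tus (30 minutes, 37°C). Clusters were imaged after 30-minute room-temperature equilibration with EGFP-mOrange at 0.04 nM to 625 nM in fivefold steps. Intensities were decay-corrected, normalised to sequencing intensity and averaged per sequence. Kd came from weighted Hill fits per lane, geometrically averaged over three lanes, with non-rising sequences set to 125 nM.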
With GCUUCUGGACUGCGAUGGGAGCACGAAACGUCGUGGCGCAAUUGGGUGGGGAAAGUCCUUAAAAGAGGGCCAUUACAGAAGC, the Kd is 7.64 nM. The same measure for GCUUCUGGACUGCGAUGGGAGCACGAAACGUCGUGGCGCAAUUGGGUGGGGAAAGUCCCUAAAAGAGGGCCACCACGGAAGC: 0.842 nM. The same measure for GCUUCUGGACUGCGAUGGGAGCACGAAACGUCGUGGCGCAAUUGGGUGGGGAAAGUCCUUAAAAGAGGGCCCCCACAGAAGC: at least 125 nM. Take GCUUCUGGACUGCGAUGGGAGCACGAAACGUCGUGGCGCAAUUGGGUGGGGAAAGUCCUUAAAAGAGGGCCUCCACAGAAGC: the Kd came to 17.7 nM. To GCUUCUGGACUGCGAUGGGAGCACGAAACGUCGUGGCGCAAUUGGGUGGGGAAAGUCCUUAAAAGAGGGCCGCCACAGAAGC belongs 3.33 nM. To GCUUCUGGACUGCGAUGGGAGCACGAAACGUCGUGGCGCAAUUGGGUGGGGAAAGUCCUUAAAAGGGGGCCACCACAGAAGC belongs 11.2 nM. The same measure for GCUUCUGGACUGCGAUGGGAGCACGAAACGUCGUGGCGCAAUUGGGUGGGGAAAGUCCUUAAAAGUGGGCCACCACAGAAGC: 8.88 nM; for GCUUCUGGACUGCGAUGGGAGCACGAAACGUCGUGGCGCAAUUGGGUGGGGAAAGUCCUUAAUAGAGGGCCACCACAGAAGC: at least 125 nM. GCUUCUGGACUGCGAUGGGAGCACGAAACGUCGUGGCGCAAUUGGGUGGGGAAAGUCCUUAACAGAGGGCCACCACAGAAGC: the Kd was at least 125 nM.

Regarding GCUUCUGGACUGCGAUGGGAGCACGAAACGUCGUGGCGCAAUUGGGUGGGGAAAGUCCUUAAGAGAGGGCCACCACAGAAGC, the Kd worked out at 8.55 nM. The same measure for GCUUCUGGACUGCGAUGGGAGCACGAAACGUCGUGGCGCAAUUGGGUGGGGAAAGUCCUUAAAAGAGGGCCAUCACAGAAGC: 6.59 nM; for GCUUCUGGACUGCGAUGGGAGCACGAAACGUCGUGGCGCAAUUGGGUGGGGAAAGUCCUUAAAAGAGGGCCAGCACAGAAGC: 7.26 nM. To GCUUCUGGACUGCGAUGGGAGCACGAAACGUCGUGGCGCAAUUGGGUGGGGAAAGUCCUUAAAAGAGGGCCAACACAGAAGC belongs 8.52 nM. The same measure for GCUUCUGGACUGCGAUGGGAGCACGAAACGUCGUGGCGCAAUUGGGUGGGGAAAGUCCUUAUAAGAGGGCCACCACAGAAGC: 3.36 nM.

In the case of GCUUCUGGACUGCGAUGGGAGCACGAAACGUCGUGGCGCAAUUGGGUGGGGAAAGUCCUUAGAAGAGGGCCACCACAGAAGC, the Kd is 3.54 nM. Turning to GCUUCUGGACUGCGAUGGGAGCACGAAACGUCGUGGCGCAAUUGGGUGGGGAAAGUCCUUACAAGAGGGCCACCACAGAAGC, the Kd is 4 nM. To GCUUCUGGACUGCGAUGGGAGCACGAAACGUCGUGGCGCAAUUGGGUGGGGAAAGUCCUUAAAAGAGGGCCGUCACAGAAGC belongs 8.64 nM; to GCUUCUGGACUGCGAUGGGAGCACGAAACGUCGUGGCGCAAUUGGGUGGGGAAAGUCCUUAAAAGAAGGCCACCACAGAAGC, 14.2 nM; to GCUUCUGGACUGCGAUGGGAGCACGAAACGUCGUGGCGCAAUUGGGUGGGGAAAGUCCUUAAAAGAUGGCCACCACAGAAGC, 9.04 nM. On to GCUUCUGGACUGCGAUGGGAGCACGAAACGUCGUGGCGCAAUUGGGUGGGGAAAGUCCUUAAAAGACGGCCACCACAGAAGC, for which the Kd was 11.8 nM.

On to GCUUCUGGACUGCGAUGGGAGCACGAAACGUCGUGGCGCAAUUGGGUGGGGAAAGUCCUUAAAAGAGGGUCACCACAGAAGC, for which the Kd came to 7.23 nM. To GCUUCUGGACUGCGAUGGGAGCACGAAACGUCGUGGCGCAAUUGGGUGGGGAAAGUCCUUAAAAGAGGGACACCACAGAAGC belongs 79.2 nM. To GCUUCUGGACUGCGAUGGGAGCACGAAACGUCGUGGCGCAAUUGGGUGGGGAAAGUCCUUAAAAGAGGGGCACCACAGAAGC belongs 43.1 nM; to GCUUCUGGACUGCGAUGGGAGCACGAAACGUCGUGGCGCAAUUGGGUGGGGAAAGUCUUUAAAAGAGGGCCAUCACAGAAGC, 0.976 nM; to GCUUCUGGACUGCGAUGGGAGCACGAAACGUCGUGGCGCAAUUGGGUGGGGAAAGUCCUUAAAAGAGGGCGACCACAGAAGC, 37.3 nM. To GCUUCUGGACUGCGAUGGGAGCACGAAACGUCGUGGCGCAAUUGGGUGGGGAAAGUCCUUAAAAGAGGGCAACCACAGAAGC belongs at least 125 nM; to GCUUCUGGACUGCGAUGGGAGCACGAAACGUCGUGGCGCAAUUGGGUGGGGAAAGUCCUUAAAAGAGGGCUACCACAGAAGC, 14.5 nM. For the variant GCUUCUGGACUGCGAUGGGAGCACGAAACGUCGUGGCGCAAUUGGGUGGGGAAAGUCCUUCAAAGAGGGCCACCACAGAAGC, the Kd was determined as 5.03 nM. The same measure for GCUUCUGGACUGCGAUGGGAGCACGAAACGUCGUGGCGCAAUUGGGUGGGGAAAGUCCUUGAAAGAGGGCCACCACAGAAGC: 3.47 nM; for GCUUCUGGACUGCGAUGGGAGCACGAAACGUCGUGGCGCAAUUGGGUGGGGAAAGUCCUUUAAAGAGGGCCACCACAGAAGC: 4.9 nM. The same measure for GCUUCUGGACUGCGAUGGGAGCACGAAACGUCGUGGCGCAAUUGGGUGGGGAAAGUCCUUAAAAGAGGGCCGCUACAGAAGC: 7.35 nM; for GCUUCUGGACUGCGAUGGGAGCACGAAACGUCGUGGCGCAAUUGGGUGGGGAAAGUCCUUAAAAGAGGGCCACCCCAGAAGC: 26.6 nM; for GCUUCUGGACUGCGAUGGGAGCACGAAACGUCGUGGCGCAAUUGGGUGGGGAAAGUCCUUAAAAGAGGGCCACCGCAGAAGC: 9.8 nM. On to GCUUCUGGACUGCGAUGGGAGCACGAAACGUCGUGGCGCAAUUGGGUGGGGAAAGUCCUUAAAAGAGGGCCACCUCAGAAGC, for which the Kd amounted to 26.3 nM. Consider GCUUCUGGACUGCGAUGGGAGCACGAAACGUCGUGGCGCAAUUGGGUGGGGAAAGUCCUUAAAAGAGGGCCACCAGAGAAGC, for which the Kd worked out at 28.8 nM.

For GCUUCUGGACUGCGAUGGGAGCACGAAACGUCGUGGCGCAAUUGGGUGGGGAAAGUCCUUAAAAGAGGGCCACCAAAGAAGC, the dissociation constant (Kd) was determined as 13.6 nM.

Take GCUUCUGGACUGCGAUGGGAGCACGAAACGUCGUGGCGCAAUUGGGUGGGGAAAGUCCUUAAAAGAGGGCCACCAUAGAAGC: the Kd was found to be 37.1 nM. To GCUUCUGGACUGCGAUGGGAGCACGAAACGUCGUGGCGCAAUUGGGUGGGGAAAGUCUUUAAAAGAGGGUCACCACAGAAGC belongs 4.84 nM; to GCUUCUGGACUGCGAUGGGAGCACGAAACGUCGUGGCGCAAUUGGGUGGGGAAAGUCCUUAAAAAAGGGCCACCACAGAAGC, 12.4 nM; to GCUUCUGGACUGCGAUGGGAGCACGAAACGUCGUGGCGCAAUUGGGUGGGGAAAGUCCUUAAAAUAGGGCCACCACAGAAGC, at least 125 nM. As to GCUUCUGGACUGCGAUGGGAGCACGAAACGUCGUGGCGCAAUUGGGUGGGGAAAGUCCUUAAAACAGGGCCACCACAGAAGC, the Kd was found to be 35.3 nM.

For GCUUCUGGACUGCGAUGGGAGCACGAAACGUCGUGGCGCAAUUGGGUGGGGAAAGUCCUUAAAAGAGGGCCACCACCGAAGC, the Kd came out at 15.3 nM. For the variant GCUUCUGGACUGCGAUGGGAGCACGAAACGUCGUGGCGCAAUUGGGUGGGGAAAGUCCUUAAAAGAGGGCCACCACUGAAGC, the equilibrium dissociation constant (Kd) stood at 10.8 nM. Regarding GCUUCUGGACUGCGAUGGGAGCACGAAACGUCGUGGCGCAAUUGGGUGGGGAAAGUCCUUAAAAGAGGGCCACCACGGAAGC, the Kd was 4.77 nM. Turning to GCUUCUGGACUGCGAUGGGAGCACGAAACGUCGUGGCGCAAUUGGGUGGGGAAAGUCCUUAAAAGAGGACCACCACAGAAGC, the Kd was at least 125 nM. The same measure for GCUUCUGGACUGCGAUGGGAGCACGAAACGUCGUGGCGCAAUUGGGUGGGGAAAGUCCUUAAAAGAGGCCCACCACAGAAGC: at least 125 nM. In the case of GCUUCUGGACUGCGAUGGGAGCACGAAACGUCGUGGCGCAAUUGGGUGGGGAAAGUCCUUAAAAGAGGUCCACCACAGAAGC, the Kd amounted to 3.44 nM. The same measure for GCUUCUGGACUGCGAUGGGAGCACGAAACGUCGUGGCGCAAUUGGGUGGGGAAAGUCCAUAAAAGAGGGCCACCACAGAAGC: 10.1 nM; for GCUUCUGGACUGCGAUGGGAGCACGAAACGUCGUGGCGCAAUUGGGUGGGGAAAGUCCCUAAAAGAGGGCCACCACAGAAGC: 16.6 nM; for GCUUCUGGACUGCGAUGGGAGCACGAAACGUCGUGGCGCAAUUGGGUGGGGAAAGUCCGUAAAAGAGGGCCACCACAGAAGC: 6.85 nM. For the variant GCUUCUGGACUGCGAUGGGAGCACGAAACGUCGUGGCGCAAUUGGGUGGGGAAAGUCCUUAAAAGAGGGCCACCGCAGGAGC, the Kd came to 6.58 nM. As to GCUUCUGGACUGCGAUGGGAGCACGAAACGUCGUGGCGCAAUUGGGUGGGGAAAGUCUUUAAAAGAGGGCCACCACAGAAGC, the Kd is 1.21 nM. To GCUUCUGGACUGCGAUGGGAGCACGAAACGUCGUGGCGCAAUUGGGUGGGGAAAGUCCUUAAAAGAGGGCCACGACAGAAGC belongs 14.5 nM; to GCUUCUGGACUGCGAUGGGAGCACGAAACGUCGUGGCGCAAUUGGGUGGGGAAAGUCCUUAAAAGAGGGCCACAACAGAAGC, 28.9 nM. To GCUUCUGGACUGCGAUGGGAGCACGAAACGUCGUGGCGCAAUUGGGUGGGGAAAGUCCUUAAAAGAGGGCCACUACAGAAGC belongs 6.27 nM; to GCUUCUGGACUGCGAUGGGAGCACGAAACGUCGUGGCGCAAUUGGGUGGGGAAAGUCCUUAAAAGAGAGCCACCACAGAAGC, 27.5 nM.

Take GCUUCUGGACUGCGAUGGGAGCACGAAACGUCGUGGCGCAAUUGGGUGGGGAAAGUCCUUAAAAGAGUGCCACCACAGAAGC: the Kd worked out at 15.9 nM. The same measure for GCUUCUGGACUGCGAUGGGAGCACGAAACGUCGUGGCGCAAUUGGGUGGGGAAAGUCCUUAAAAGAGCGCCACCACAGAAGC: 55.4 nM; for GCUUCUGGACUGCGAUGGGAGCACGAAACGUCGUGGCGCAAUUGGGUGGGGAAAGUCCUUAAAAGAGGGCCACCGCGGAAGC: 6.48 nM; for GCUUCUGGACUGCGAUGGGAGCACGAAACGUCGUGGCGCAAUUGGGUGGGGAAAGUCCUUAAAUGAGGGCCACCACAGAAGC: at least 125 nM.

With GCUUCUGGACUGCGAUGGGAGCACGAAACGUCGUGGCGCAAUUGGGUGGGGAAAGUCCUUAAAGGAGGGCCACCACAGAAGC, the Kd was at least 125 nM.

In the case of GCUUCUGGACUGCGAUGGGAGCACGAAACGUCGUGGCGCAAUUGGGUGGGGAAAGUCCUUAAACGAGGGCCACCACAGAAGC, the Kd is at least 125 nM.

For the variant GCUUCUGGACUGCGAUGGGAGCACGAAACGUCGUGGCGCAAUUGGGUGGGGAAAGUCCUUAAAAGGGGGCCACUACAGAAGC, the Kd was 12.3 nM. To GCUUCUGGACUGCGAUGGGAGCACGAAACGUCGUGGCGCAAUUGGGUGGGGAAAGUCUUUAAAAGAGGGCCACUACAGAAGC belongs 5.94 nM. As for GCUUCUGGACUGCGAUGGGAGCACGAAACGUCGUGGCGCAAUUGGGUGGGGAAAGUCCUCAAAAGAGGGCCACCACAGAAGC, the Kd is 16.6 nM.

Consider GCUUCUGGACUGCGAUGGGAGCACGAAACGUCGUGGCGCAAUUGGGUGGGGAAAGUCCUAAAAAGAGGGCCACCACAGAAGC, for which the Kd was determined as 1.71 nM. In the case of GCUUCUGGACUGCGAUGGGAGCACGAAACGUCGUGGCGCAAUUGGGUGGGGAAAGUCCUGAAAAGAGGGCCACCACAGAAGC, the dissociation constant (Kd) came to 5.38 nM.
